From ChEMBL document CHEMBL2311276, “Synthesis of amidine and bis amidine derivatives and their evaluation for anti-inflammatory and anticancer activity” (Eur J Med Chem, 2013)
pIC50: −log10 of the molar value.

Columns and labels:
[1] = system: HCT-15; assay: Cytotoxicity against human HCT15 cells assessed as growth inhibition at 1 x 10 '-5 M after 24 hrs by MTT assay; assay type: functional; details: HCT-15, 24 h, read-out: GI
How it was run: (§1)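 MTT screen at a single concentration of 1 × 10⁻⁵ M, 24 h exposure. Seeding was 5 × 10³ cells/well in RPMI-1640 with 2 mM glutamine. Vehicle was 0.1% final DMSO. MTT was added for 4 h at 37 °C, formazan dissolved in DMSO/glycine buffer (pH 10.5), and A570 read. Percent growth inhibition was calculated against vehicle-treated cells; triplicate, mean of three independent experiments.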

[2] = system: Rattus norvegicus; assay: Antiinflammatory activity in Charles Foster albino rat assessed as inhibition of carrageenan-induced paw edema at 50 mg/kg, po administered 30 mins before carrageenan challenge measured after 1 to 3 hrs by plethysmometer analysis; assay type: functional
How it was run: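 Rats of both sexes (120–160 g; pregnant females excluded), five per group, were dosed orally at 50 mg/kg. After 30 min, 0.20 mL of freshly prepared 1% carrageenan in 0.9% NaCl was injected into the plantar aponeurosis of the hind paw. Paw volume was read by water plethysmometer before and 1–3 h later. Percent inhibition was taken against a carrageenan-only control group of five rats.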

[3] = system: T47D; assay: Cytotoxicity against human T47D cells assessed as growth inhibition at 1 x 10 '-5 M after 24 hrs by MTT assay; assay type: functional; details: read-out: GI; how it was run: as §1
[4] = system: HepG2; assay: Cytotoxicity against human HepG2 cells assessed as growth inhibition at 1 x 10 '-5 M after 24 hrs by MTT assay; assay type: functional; details: HepG2, 24 h, read-out: GI; how it was run: as §1
[5] = system: NCI-H522; assay: Cytotoxicity against human NCI-H522 cells assessed as growth inhibition at 1 x 10 '-5 M after 24 hrs by MTT assay; assay type: functional; details: NCI-H522, 24 h, read-out: GI; how it was run: as §1
[6] = system: PA-1; assay: Cytotoxicity against human PA1 cells assessed as growth inhibition at 1 x 10 '-5 M after 24 hrs by MTT assay; assay type: functional; details: PA-1, 24 h, read-out: GI; how it was run: as §1
[7] = system: COS-1; assay: Cytotoxicity against african green monkey COS1 cells after 24 hrs by MTT assay; assay type: cell-based; details: Chlorocebus aethiops, COS-1, 24 h
[8] = system: NCI-H522; assay: Cytotoxicity against human NCI-H522 cells after 24 hrs by MTT assay; assay type: functional, cell-based; details: NCI-H522, 24 h
How it was run: (§2)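 Cell lines came from NCCS Pune and were grown in RPMI-1640 with 2 mM glutamine, pH 7.4. Cells were seeded at 5 × 10³ per well and exposed to serial dilutions in DMSO for 24 h, with 0.1% final DMSO as vehicle control. MTT (5 mg/ml) was added for 4 h at 37 °C. Formazan was dissolved in DMSO plus Sorensen glycine buffer (pH 10.5) and read at 570 nm. IC50 came from % inhibition versus vehicle; triplicate, mean ± SD of three experiments.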

[9] = system: HepG2; assay: Cytotoxicity against human HepG2 cells after 24 hrs by MTT assay; assay type: functional, cell-based; details: HepG2, 24 h; how it was run: as §2
[10] = system: T47D; assay: Cytotoxicity against human T47D cells after 24 hrs by MTT assay; assay type: functional, cell-based; how it was run: as §2
[11] = system: HCT-15; assay: Cytotoxicity against human HCT15 cells after 24 hrs by MTT assay; assay type: functional, cell-based; details: HCT-15, 24 h; how it was run: as §2
[12] = system: PA-1; assay: Cytotoxicity against human PA1 cells after 24 hrs by MTT assay; assay type: functional, cell-based; details: PA-1, 24 h; how it was run: as §2

Row | SMILES | inhibition of growth at 10 µM [1] [%] | inhibition in vivo at 50 mg/kg [2] [%] | inhibition of growth at 10 µM [3] [%] | inhibition of growth at 10 µM [4] [%] | inhibition of growth at 10 µM [5] [%] | inhibition of growth at 10 µM [6] [%] | pIC50 [7] | pIC50 [8] | pIC50 [9] | pIC50 [10] | pIC50 [11] | pIC50 [12]
1 | N=C(NCCCCNC(=N)c1cnccn1)c1cnccn1 | 9 | 37 | 19 | 17 | 5 | 15 | – | – | – | – | – | –
2 | N=C(NCCCN1CCN(CCCNC(=N)c2ccccn2)CC1)c1ccccn1 | 31 | 38 | 39 | 34 | 39 | 31 | 3.69 | 4.66 | 4.68 | 4.65 | 4.60 | 4.40
3 | N=C(NCCCN1CCN(CCCNC(=N)c2ccncc2)CC1)c1ccncc1 | 9 | 31 | 2 | 6 | 31 | 13 | – | – | – | – | – | –
4 | N=C(NCCCN1CCN(CCCNC(=N)c2cnccn2)CC1)c1cnccn1 | 12 | 27 | 28 | 22 | 15 | 26 | – | – | – | – | – | –
5 | N=C(Nc1ccc(-c2ccc(NC(=N)c3cnccn3)cc2)cc1)c1cnccn1 | 45 | 31 | 14 | 37 | 43 | 43 | 4.00 | 4.85 | 4.69 | 4.20 | 4.92 | 4.77
6 | N=C(NCCN1CCOCC1)c1ccccn1 | 12 | 0 | 21 | 40 | 31 | 43 | – | – | – | – | – | –
7 | N=C(NCCN1CCOCC1)c1ccncc1 | 17 | 28 | 12 | 9 | 11 | 43 | – | – | – | – | – | –
8 | C[C@@H]1C[C@@H]([C@H](O)CC2CC(=O)NC(=O)C2)C(=O)[C@@H](C)C1 [CYCLOHEXIMIDE] | 16 | – | 11 | 18 | 9 | 34 | 3.89 | 4.22 | 4.24 | 4.19 | 4.27 | 4.39
9 | O=P1(N(CCCl)CCCl)NCCCO1 (stereo not drawn) [CYCLOPHOSPHAMIDE ANHYDROUS] | 4 | – | 9 | 18 | 11 | 12 | 3.90 | 4.17 | 4.26 | 4.15 | 4.13 | 4.19
10 | O=c1[nH]cc(F)c(=O)[nH]1 [FLUOROURACIL] | 19 | – | 15 | 32 | 13 | 22 | 3.96 | 4.25 | 4.52 | 4.29 | 4.35 | 4.40
11 | CC(C)Cc1ccc(C(C)C(=O)O)cc1 (stereo not drawn) [IBUPROFEN] | – | 39 | – | – | – | – | – | – | – | – | – | –
